From ChEMBL document CHEMBL3585325, “Discovery of (1R,2S)-2-{[(2,4-Dimethylpyrimidin-5-yl)oxy]methyl}-2-(3-fluorophenyl)-N-(5-fluoropyridin-2-yl)cyclopropanecarboxamide (E2006): A Potent and Efficacious Oral Orexin Receptor Antagonist” (J Med Chem, 2015)

Legend:
Mus musculus [1] = assay: Sleep promoting activity in C57BL/6NCrlCrlj mouse assessed as increase in non-REM sleep at 10 mg/kg, po administered immediately prior to beginning of dark cycle measured during first 3 hrs after drug administration by electroencephalogram/electromyogram analysis (reference value: 62.6 min); assay type: functional
In short: (§1)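 Male C57BL/6NCrlCrlj mice implanted with EEG/EMG electrodes were dosed orally in 10% Cremophor EL, 5% DMSO in saline just before lights-off (ZT12) and recorded from ZT12 to ZT20. Group sizes were n=6 dosed and n=7 vehicle. Stages were scored by software with blinded visual confirmation; cumulative first-3-h times are mean with SEM. Dunnett's test was run after one-way ANOVA.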

[2] = Half life in C57BL/6NCrlCrlj mouse at 30 mg/kg, po by LC-MS/MS analysis; assay type: ADME, organism-based; conditions: in vivo
[3] = AUC (0 to infinity) in C57BL/6NCrlCrlj mouse at 1 mg/kg, iv by LC-MS/MS analysis; assay type: ADME, organism-based; design: dose 1 mg/kg, time infinity, route intravenous; conditions: in vivo
In short: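 Male C57BL/6NCrlCrlj mice dosed intravenously at 1 mg/kg in 10% DMSO in water. Blood was taken from the tail vein at set time points and spun to plasma. Concentrations were measured by LC-MS/MS (MRM, positive mode) against a 1/x²-weighted standard curve with internal standard. Parameters came from noncompartmental analysis.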

[4] = Tmax in C57BL/6NCrlCrlj mouse at 30 mg/kg, po by LC-MS/MS analysis; assay type: ADME, organism-based; conditions: in vivo
CYP3A = CYP3A (Homo sapiens, UniProt P08684+P20815+P24462+Q9HB55); assay: Time dependent inhibition of CYP3A in human liver microsomes assessed as enzyme activity using midazolam as substrate at 10 uM incubated for 30 mins prior to substrate addition for 10 mins by LC-MS/MS analysis; assay type: ADME; design: scale not given: the % may be the effect or the level left; conditions: probe midazolam, read-out: Activity
In short: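 Test compound at 10 μM preincubated 30 min at 37 °C with human liver microsomes (0.2 mg/mL), with or without an NADPH-generating system. Mixture then diluted 10-fold into a marker-substrate cocktail plus NADPH system and incubated 10 min at 37 °C. Midazolam served as the CYP3A probe. Metabolites measured by LC−MS/MS. Result is the residual activity with NADPH relative to without, as % of control.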

Mus musculus [5] = assay: Sleep promoting activity in C57BL/6NCrlCrlj mouse assessed as reduction in wakefulness time at 30 mg/kg, po administered immediately prior to beginning of dark cycle measured during first 3 hrs after drug administration by electroencephalogram/electromyogram analysis (reference value: 116.7 min); assay type: functional; in short: as §1
[6] = Plasma protein binding in C57BL/6N mouse at 10 mg/kg, po administered as single dose by equilibrium dialysis method; assay type: ADME, organism-based; conditions: read-out: PPB (converted)
Cytochrome P450 2C8 = target: T1, Cytochrome P450 2C8 (Homo sapiens, UniProt P10632); assay: Inhibition of CYP2C8 in human liver microsomes using rosiglitazone as susbtrate incubated for 30 mins prior to substrate addition for 10 mins by LC-MS/MS analysis; assay type: ADME
T1 sequence (P10632 whole entry): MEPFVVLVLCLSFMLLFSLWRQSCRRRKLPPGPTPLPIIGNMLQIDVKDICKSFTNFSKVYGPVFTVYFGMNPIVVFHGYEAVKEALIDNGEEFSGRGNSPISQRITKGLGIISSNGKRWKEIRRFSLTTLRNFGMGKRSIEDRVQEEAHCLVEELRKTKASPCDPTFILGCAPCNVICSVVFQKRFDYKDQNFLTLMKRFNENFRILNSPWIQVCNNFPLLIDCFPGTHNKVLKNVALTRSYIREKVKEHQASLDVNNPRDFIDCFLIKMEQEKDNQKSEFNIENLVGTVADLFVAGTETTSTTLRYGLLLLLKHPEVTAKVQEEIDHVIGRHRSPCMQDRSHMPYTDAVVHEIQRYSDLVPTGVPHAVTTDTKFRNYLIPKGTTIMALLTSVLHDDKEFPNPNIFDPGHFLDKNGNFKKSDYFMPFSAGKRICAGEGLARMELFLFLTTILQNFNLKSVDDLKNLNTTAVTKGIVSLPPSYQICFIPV

[7] = Cmax in C57BL/6NCrlCrlj mouse at 10 mg/kg, po by LC-MS/MS analysis; assay type: ADME, organism-based; design: dose 10 mg/kg, route oral; conditions: in vivo
In short: (§2)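 Male C57BL/6NCrlCrlj mice dosed orally at 10 mg/kg in 10% Cremophor EL, 5% DMSO in saline. Tail-vein blood was taken at set time points and spun to plasma. Quantified by LC-MS/MS (MRM, positive mode) with internal standard and a 1/x²-weighted calibration. Parameters came from noncompartmental analysis.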

[8] = Drug uptake in C57BL/6NCrlCrlj mouse CSF at 10 mg/kg, po administered as single dose measured after 1 hr by LC-MS/MS analysis; assay type: ADME, organism-based, Cerebrospinal fluid; conditions: read-out: Drug uptake
In short: (§3)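 Male C57BL/6NCrlCrlj mice given a single 10 mg/kg oral dose as a suspension in 0.5% aqueous methylcellulose. At 1 or 3 h, under pentobarbital anesthesia, CSF was taken from the cisterna magna and then blood from the abdominal aorta (spun to plasma). Samples were acetonitrile-precipitated with deuterated internal standard and run by LC-MS/MS. Values are mean with SEM.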

[9] = Tmax in C57BL/6NCrlCrlj mouse at 10 mg/kg, po by LC-MS/MS analysis; assay type: ADME, organism-based; conditions: in vivo; in short: as §2
Cytochrome P450 2C19 = Cytochrome P450 2C19 (Homo sapiens, UniProt P33261); assay: Inhibition of CYP2C19 in human liver microsomes using S-mephenytoin as susbtrate incubated for 30 mins prior to substrate addition for 10 mins by LC-MS/MS analysis; assay type: ADME
Sequence of Cytochrome P450 2C19 (P33261 whole entry): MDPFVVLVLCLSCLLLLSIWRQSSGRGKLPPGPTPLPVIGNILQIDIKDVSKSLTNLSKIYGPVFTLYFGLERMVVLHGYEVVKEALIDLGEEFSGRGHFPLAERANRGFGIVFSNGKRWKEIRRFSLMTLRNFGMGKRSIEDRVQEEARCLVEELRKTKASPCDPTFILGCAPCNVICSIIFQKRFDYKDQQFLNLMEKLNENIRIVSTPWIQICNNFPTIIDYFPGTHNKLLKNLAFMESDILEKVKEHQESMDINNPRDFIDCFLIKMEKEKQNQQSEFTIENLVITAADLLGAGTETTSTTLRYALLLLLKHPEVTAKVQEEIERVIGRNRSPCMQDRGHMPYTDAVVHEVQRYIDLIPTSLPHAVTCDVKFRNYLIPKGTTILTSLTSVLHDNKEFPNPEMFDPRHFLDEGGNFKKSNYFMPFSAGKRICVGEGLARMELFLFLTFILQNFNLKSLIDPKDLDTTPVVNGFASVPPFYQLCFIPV

[10] = Half life in C57BL/6NCrlCrlj mouse at 10 mg/kg, po by LC-MS/MS analysis; assay type: ADME, organism-based; conditions: in vivo; in short: as §2
[11] = Drug uptake in C57BL/6NCrlCrlj mouse CSF at 10 mg/kg, po administered as single dose measured after 3 hrs by LC-MS/MS analysis; assay type: ADME, organism-based, Cerebrospinal fluid; conditions: read-out: Drug uptake; in short: as §3

Cc1ncc(OC[C@@]2(c3cccc(F)c3)C[C@H]2C(=O)Nc2ccc(F)cn2)c(C)n1 [LEMBOREXANT]
Time (Mus musculus [1]): 99.3 min | half-life [2]: 1.94 h | AUC(0-inf) [3]: 1030 ng·h/mL | Tmax [4]: 1 h | activity at 10 min, 10 µM (CYP3A): 76% | Time (Mus musculus [5]): 75.3 min | fraction unbound [6]: 0.148 | IC50 (Cytochrome P450 2C8): > 20 µM | Cmax [7]: 488 ng/mL | concentration at 1 h [8]: 32.8 nM | Tmax [9]: 0.25 h | IC50 (Cytochrome P450 2C19): > 20 µM | half-life [10]: 2.2 h | concentration at 3 h [11]: 7.6 nM
